Test results from ChEMBL document CHEMBL1649446, “Comparative antipneumococcal activities of sulopenem and other drugs” (2009).
Converted amounts (≈) assume the structure as drawn.

What was measured:
Format in all cases: functional
Streptococcus pneumoniae [1] = assay: Antimicrobial activity against Streptococcus pneumoniae 1 by time-kill analysis
Method in brief: (§1)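 Time-kill in cation-adjusted Mueller-Hinton broth with 5% lysed horse blood; inocula 5 × 105 to 5 × 10^6 CFU/ml; drugs at MIC, 2× and 4× MIC; 35°C shaking water bath; viable counts at 0, 3, 6, 12 and 24 h. Bactericidal if ≥3 log10 CFU/ml (99.9%) reduction from original inoculum; 90% and 99% killing also scored.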

Streptococcus pneumoniae [2] = assay: Antimicrobial activity against Streptococcus pneumoniae 5 by time-kill analysis; method in brief: as §1
Streptococcus pneumoniae [3] = assay: Antimicrobial activity against Streptococcus pneumoniae isolate 1147 by agar dilution method
Method in brief: (§2)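 Agar dilution MIC on Mueller-Hinton agar with 5% sheep blood, inocula 10^4 CFU/spot; amoxicillin-clavulanate combined 1:2; S. pneumoniae ATCC 49619 quality control each run.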

Streptococcus pneumoniae [4] = assay: Antimicrobial activity against Streptococcus pneumoniae isolate 3455 by agar dilution method
Streptococcus pneumoniae [5] = assay: Antimicrobial activity against Streptococcus pneumoniae isolate 2880 by agar dilution method; method in brief: as §2
Streptococcus pneumoniae [6] = assay: Antimicrobial activity against Streptococcus pneumoniae 9 by time-kill analysis; method in brief: as §1
Streptococcus pneumoniae [7] = assay: Antimicrobial activity against Streptococcus pneumoniae isolate 1424 by agar dilution method; method in brief: as §2
Streptococcus pneumoniae [8] = assay: Antimicrobial activity against Streptococcus pneumoniae isolate 1055 by agar dilution method
Streptococcus pneumoniae [9] = assay: Antimicrobial activity against Streptococcus pneumoniae isolate 1146 by agar dilution method; method in brief: as §2
Streptococcus pneumoniae [10] = assay: Antimicrobial activity against Streptococcus pneumoniae 3 by time-kill analysis
Method in brief: as §1, with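 “12,” for “12 and”, “=” for “if”, “drop” for “reduction”, “90%/99%/99.9%” for “90% and 99%”, “scored per strain.” for “also scored.”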

Streptococcus pneumoniae [11] = assay: Antimicrobial activity against Streptococcus pneumoniae isolate 3346 by agar dilution method
Streptococcus pneumoniae [12] = assay: Antimicrobial activity against Streptococcus pneumoniae 7 by time-kill analysis
Method in brief: as §1, with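 “12,” for “12 and”, “=” for “if”, “drop” for “reduction”, “90%/99%/99.9%” for “90% and 99%”, “scored per strain.” for “also scored.”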

Streptococcus pneumoniae [13] = assay: Antimicrobial activity against Streptococcus pneumoniae isolate 2688 by agar dilution method; method in brief: as §2
Streptococcus pneumoniae [14] = assay: Antimicrobial activity against Streptococcus pneumoniae isolate 37 by agar dilution method; method in brief: as §2
Streptococcus pneumoniae [15] = assay: Antimicrobial activity against Streptococcus pneumoniae 6 by time-kill analysis
Method in brief: as §1, with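 “12,” for “12 and”, “=” for “if”, “drop” for “reduction”, “90%/99%/99.9%” for “90% and 99%”, “scored per strain.” for “also scored.”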

Streptococcus pneumoniae [16] = assay: Antimicrobial activity against Streptococcus pneumoniae isolate 3282 by agar dilution method
Streptococcus pneumoniae [17] = assay: Antimicrobial activity against Streptococcus pneumoniae isolate 3791 by agar dilution method; method in brief: as §2
Streptococcus pneumoniae [18] = assay: Antimicrobial activity against Streptococcus pneumoniae isolate 3374 by agar dilution method; method in brief: as §2
Streptococcus pneumoniae [19] = assay: Antimicrobial activity against Streptococcus pneumoniae 8 by time-kill analysis
Method in brief: as §1, with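 “12,” for “12 and”, “=” for “if”, “drop” for “reduction”, “90%/99%/99.9%” for “90% and 99%”, “scored per strain.” for “also scored.”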

Streptococcus pneumoniae [20] = assay: Antimicrobial activity against Streptococcus pneumoniae isolate 2686 by agar dilution method; method in brief: as §2
Streptococcus pneumoniae [21] = assay: Antimicrobial activity against Streptococcus pneumoniae isolate 2874 by agar dilution method; method in brief: as §2
Streptococcus pneumoniae [22] = assay: Antimicrobial activity against Streptococcus pneumoniae isolate 4747 by agar dilution method; method in brief: as §2
Streptococcus pneumoniae [23] = assay: Antimicrobial activity against Streptococcus pneumoniae isolate 1564 by agar dilution method
Streptococcus pneumoniae [24] = assay: Antimicrobial activity against Streptococcus pneumoniae isolate 1384 by agar dilution method; method in brief: as §2
Streptococcus pneumoniae [25] = assay: Antimicrobial activity against Streptococcus pneumoniae isolate 4755 by agar dilution method; method in brief: as §2
Streptococcus pneumoniae [26] = assay: Antimicrobial activity against Streptococcus pneumoniae isolate 2617 by agar dilution method; method in brief: as §2
Streptococcus pneumoniae [27] = assay: Antimicrobial activity against penicillin-intermediate Streptococcus pneumoniae by agar dilution method
Streptococcus pneumoniae [28] = assay: Antimicrobial activity against Streptococcus pneumoniae 2 by time-kill analysis
Method in brief: as §1, with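 “12,” for “12 and”, “=” for “if”, “drop” for “reduction”, “90%/99%/99.9%” for “90% and 99%”, “scored per strain.” for “also scored.”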

Streptococcus pneumoniae [29] = assay: Antimicrobial activity against Streptococcus pneumoniae isolate 1397 by agar dilution method; method in brief: as §2
Streptococcus pneumoniae [30] = assay: Antimicrobial activity against Streptococcus pneumoniae 11 by time-kill analysis
Method in brief: as §1, with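 “12,” for “12 and”, “=” for “if”, “drop” for “reduction”, “90%/99%/99.9%” for “90% and 99%”, “scored per strain.” for “also scored.”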

Streptococcus pneumoniae [31] = assay: Antimicrobial activity against Streptococcus pneumoniae isolate 3263 by agar dilution method
Streptococcus pneumoniae [32] = assay: Antimicrobial activity against Streptococcus pneumoniae 10 by time-kill analysis
Method in brief: as §1, with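 “12,” for “12 and”, “=” for “if”, “drop” for “reduction”, “90%/99%/99.9%” for “90% and 99%”, “scored per strain.” for “also scored.”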

Streptococcus pneumoniae [33] = assay: Antimicrobial activity against Streptococcus pneumoniae isolate 3458 by agar dilution method
Streptococcus pneumoniae [34] = assay: Antimicrobial activity against Streptococcus pneumoniae isolate 3587 by agar dilution method
Streptococcus pneumoniae [35] = assay: Antimicrobial activity against Streptococcus pneumoniae 4 by time-kill analysis
Method in brief: as §1, with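 “12,” for “12 and”, “=” for “if”, “drop” for “reduction”, “90%/99%/99.9%” for “90% and 99%”, “scored per strain.” for “also scored.”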

Streptococcus pneumoniae [36] = assay: Antimicrobial activity against penicillin-susceptible Streptococcus pneumoniae by agar dilution method
Streptococcus pneumoniae [37] = assay: Antimicrobial activity against Streptococcus pneumoniae isolate 24 by agar dilution method
Streptococcus pneumoniae [38] = assay: Antimicrobial activity against penicillin-resistant Streptococcus pneumoniae by agar dilution method; method in brief: as §2
Streptococcus pneumoniae [39] = assay: Antimicrobial activity against Streptococcus pneumoniae isolate 3275 by agar dilution method; method in brief: as §2
Streptococcus pneumoniae [40] = assay: Antimicrobial activity against Streptococcus pneumoniae isolate 3260 by agar dilution method
Streptococcus pneumoniae [41] = assay: Antimicrobial activity against Streptococcus pneumoniae isolate 3481 by agar dilution method; method in brief: as §2
Streptococcus pneumoniae [42] = assay: Antimicrobial activity against Streptococcus pneumoniae 19A by agar dilution method; method in brief: as §2
Streptococcus pneumoniae [43] = assay: Antimicrobial activity against Streptococcus pneumoniae 12 by time-kill analysis
Method in brief: as §1, with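 “12,” for “12 and”, “=” for “if”, “drop” for “reduction”, “90%/99%/99.9%” for “90% and 99%”, “scored per strain.” for “also scored.”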

Streptococcus pneumoniae [44] = assay: Antimicrobial activity against Streptococcus pneumoniae isolate 1394 by agar dilution method
Streptococcus pneumoniae [45] = assay: Antimicrobial activity against Streptococcus pneumoniae isolate 33 by agar dilution method; method in brief: as §2
Streptococcus pneumoniae [46] = assay: Antimicrobial activity against Streptococcus pneumoniae isolate 3412 by agar dilution method; method in brief: as §2
Streptococcus pneumoniae [47] = assay: Antimicrobial activity against Streptococcus pneumoniae isolate 3681 by agar dilution method; method in brief: as §2

CO/N=C(\C(=O)N[C@@H]1C(=O)N2C(C(=O)O)=C(CSc3nc(=O)c(O)nn3C)CS[C@H]12)c1csc(N)n1 [CEFTRIAXONE] gave an MIC (Streptococcus pneumoniae [1]) of 0.03 µg/mL (≈ 0.0541 µM), an MIC (Streptococcus pneumoniae [2]) of 4 µg/mL (≈ 7.21 µM) and an MIC (Streptococcus pneumoniae [3]) of 2 µg/mL (≈ 3.61 µM). It also gave an MIC (Streptococcus pneumoniae [4]) of 1 µg/mL (≈ 1.8 µM), an MIC (Streptococcus pneumoniae [5]) of 0.5 µg/mL (≈ 0.902 µM) and an MIC (Streptococcus pneumoniae [6]) of 0.12 µg/mL (≈ 0.216 µM). It also gave an MIC (Streptococcus pneumoniae [7]) of 4 µg/mL (≈ 7.21 µM), an MIC (Streptococcus pneumoniae [8]) of 1 µg/mL (≈ 1.8 µM) and an MIC (Streptococcus pneumoniae [9]) of 2 µg/mL (≈ 3.61 µM). For the same compound, the MIC (Streptococcus pneumoniae [10]) was 0.25 µg/mL (≈ 0.451 µM), the MIC (Streptococcus pneumoniae [11]) was 1 µg/mL (≈ 1.8 µM) and the MIC (Streptococcus pneumoniae [12]) was 2 µg/mL (≈ 3.61 µM). For the same compound, the MIC (Streptococcus pneumoniae [13]) was 4 µg/mL (≈ 7.21 µM), the MIC (Streptococcus pneumoniae [14]) was 2 µg/mL (≈ 3.61 µM) and the MIC (Streptococcus pneumoniae [15]) was 0.12 µg/mL (≈ 0.216 µM). For the same compound, the MIC (Streptococcus pneumoniae [16]) was 0.5 µg/mL (≈ 0.902 µM), the MIC (Streptococcus pneumoniae [17]) was 1 µg/mL (≈ 1.8 µM) and the MIC (Streptococcus pneumoniae [18]) was 1 µg/mL (≈ 1.8 µM). For the same compound, the MIC (Streptococcus pneumoniae [19]) was 2 µg/mL (≈ 3.61 µM), the MIC (Streptococcus pneumoniae [20]) was 2 µg/mL (≈ 3.61 µM) and the MIC (Streptococcus pneumoniae [21]) was 2 µg/mL (≈ 3.61 µM). For the same compound, the MIC (Streptococcus pneumoniae [22]) was 2 µg/mL (≈ 3.61 µM), the MIC (Streptococcus pneumoniae [23]) was greater than 8 µg/mL and the MIC (Streptococcus pneumoniae [24]) was 2 µg/mL (≈ 3.61 µM). The MIC (Streptococcus pneumoniae [25]) was 2 µg/mL (≈ 3.61 µM), the MIC (Streptococcus pneumoniae [26]) was 1 µg/mL (≈ 1.8 µM) and the MIC50 (Streptococcus pneumoniae [27]) was 0.125 µg/mL (≈ 0.225 µM). The MIC90 (Streptococcus pneumoniae [27]) was 1 µg/mL (≈ 1.8 µM), the MIC (Streptococcus pneumoniae [28]) was 0.016 µg/mL (≈ 0.0289 µM) and the MIC (Streptococcus pneumoniae [29]) was 4 µg/mL (≈ 7.21 µM). The MIC (Streptococcus pneumoniae [30]) was 4 µg/mL (≈ 7.21 µM), the MIC (Streptococcus pneumoniae [31]) was 1 µg/mL (≈ 1.8 µM) and the MIC (Streptococcus pneumoniae [32]) was 0.12 µg/mL (≈ 0.216 µM). It also gave an MIC (Streptococcus pneumoniae [33]) of 1 µg/mL (≈ 1.8 µM), an MIC (Streptococcus pneumoniae [34]) of 1 µg/mL (≈ 1.8 µM) and an MIC (Streptococcus pneumoniae [35]) of 4 µg/mL (≈ 7.21 µM). It also gave an MIC50 (Streptococcus pneumoniae [36]) of 0.03 µg/mL (≈ 0.0541 µM), an MIC90 (Streptococcus pneumoniae [36]) of 0.06 µg/mL (≈ 0.108 µM) and an MIC (Streptococcus pneumoniae [37]) of 2 µg/mL (≈ 3.61 µM). It also gave an MIC50 (Streptococcus pneumoniae [38]) of 1 µg/mL (≈ 1.8 µM), an MIC90 (Streptococcus pneumoniae [38]) of 2 µg/mL (≈ 3.61 µM) and an MIC (Streptococcus pneumoniae [39]) of 0.25 µg/mL (≈ 0.451 µM). For the same compound, the MIC (Streptococcus pneumoniae [40]) was 0.5 µg/mL (≈ 0.902 µM), the MIC (Streptococcus pneumoniae [41]) was 2 µg/mL (≈ 3.61 µM) and the MIC50 (Streptococcus pneumoniae [42]) was 2 µg/mL (≈ 3.61 µM). For the same compound, the MIC90 (Streptococcus pneumoniae [42]) was 2 µg/mL (≈ 3.61 µM), the MIC (Streptococcus pneumoniae [43]) was 1 µg/mL (≈ 1.8 µM) and the MIC (Streptococcus pneumoniae [44]) was 4 µg/mL (≈ 7.21 µM). It also gave an MIC (Streptococcus pneumoniae [45]) of 1 µg/mL (≈ 1.8 µM), an MIC (Streptococcus pneumoniae [46]) of 2 µg/mL (≈ 3.61 µM) and an MIC (Streptococcus pneumoniae [47]) of 1 µg/mL (≈ 1.8 µM).
